Data on six compounds can be found in ChEMBL document CHEMBL3351733, “Inhibition of the lymphoid tyrosine phosphatase: the effect of zinc(II) ions and chelating ligand fragments on enzymatic activity” (Bioorg Med Chem Lett, 2014).

What is called IC50 is the concentration that inhibits the measured activity by half.

Activity calls are given as the source filed them. No cut-off for these calls is given here.

The target of assay [1] is T1, Tyrosine-protein phosphatase non-receptor type 22 (Homo sapiens) (UniProt Q9Y2R2).
T1 sequence (whole entry): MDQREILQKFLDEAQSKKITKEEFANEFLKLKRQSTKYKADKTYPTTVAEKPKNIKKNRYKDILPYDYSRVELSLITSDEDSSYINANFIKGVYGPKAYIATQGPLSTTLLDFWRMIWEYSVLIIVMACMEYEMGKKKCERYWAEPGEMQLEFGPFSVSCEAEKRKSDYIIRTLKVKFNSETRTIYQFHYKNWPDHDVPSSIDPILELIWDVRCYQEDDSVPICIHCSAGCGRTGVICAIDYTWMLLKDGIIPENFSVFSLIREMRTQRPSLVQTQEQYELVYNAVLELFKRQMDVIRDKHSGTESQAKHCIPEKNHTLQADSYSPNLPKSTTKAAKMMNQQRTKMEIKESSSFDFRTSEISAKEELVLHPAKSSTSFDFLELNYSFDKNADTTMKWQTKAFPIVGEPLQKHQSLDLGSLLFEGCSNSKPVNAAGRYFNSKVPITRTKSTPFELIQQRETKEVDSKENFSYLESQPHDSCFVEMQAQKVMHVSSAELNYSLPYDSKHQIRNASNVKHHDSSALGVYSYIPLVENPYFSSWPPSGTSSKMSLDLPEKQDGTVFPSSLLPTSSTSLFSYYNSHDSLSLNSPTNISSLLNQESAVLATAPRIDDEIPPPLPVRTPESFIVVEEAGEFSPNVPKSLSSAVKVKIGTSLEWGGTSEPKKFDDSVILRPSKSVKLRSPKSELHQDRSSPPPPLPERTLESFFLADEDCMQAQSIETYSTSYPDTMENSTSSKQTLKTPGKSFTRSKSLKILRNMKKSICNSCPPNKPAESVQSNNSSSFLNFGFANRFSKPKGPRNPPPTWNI
As to the kind of experiment: Inhibition of LYP (unknown origin) incubated for 30 mins at 25 degC before addition of DiFMUP substrate in presence of 5 uM zinc acetate. Conditions: TDE = time-dependent effect. An outline of the steps: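 Fragment screen and follow-up dose-response run with 5 μM zinc acetate added to the LYP assay, alongside a parallel series without zinc.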

The target in assay [2] is T2, Tyrosine-protein phosphatase non-receptor type 22 (Homo sapiens, UniProt Q9Y2R2).
T2 sequence (Q9Y2R2 whole entry): T1 sequence (whole entry)
Kind of assay: Inhibition of LYP (unknown origin) using DiFMUP substrate incubated for 2 hrs. The procedure, abridged:
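LYP preincubated with inhibitor for 0, 30, 60 and 120 min before activity was read, without added zinc. IC50 came from the dose-response after the 2 h incubation.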

Assay [3] has as its target T3, Receptor-type tyrosine-protein phosphatase C (Homo sapiens) (UniProt P08575).
T3 sequence (whole entry): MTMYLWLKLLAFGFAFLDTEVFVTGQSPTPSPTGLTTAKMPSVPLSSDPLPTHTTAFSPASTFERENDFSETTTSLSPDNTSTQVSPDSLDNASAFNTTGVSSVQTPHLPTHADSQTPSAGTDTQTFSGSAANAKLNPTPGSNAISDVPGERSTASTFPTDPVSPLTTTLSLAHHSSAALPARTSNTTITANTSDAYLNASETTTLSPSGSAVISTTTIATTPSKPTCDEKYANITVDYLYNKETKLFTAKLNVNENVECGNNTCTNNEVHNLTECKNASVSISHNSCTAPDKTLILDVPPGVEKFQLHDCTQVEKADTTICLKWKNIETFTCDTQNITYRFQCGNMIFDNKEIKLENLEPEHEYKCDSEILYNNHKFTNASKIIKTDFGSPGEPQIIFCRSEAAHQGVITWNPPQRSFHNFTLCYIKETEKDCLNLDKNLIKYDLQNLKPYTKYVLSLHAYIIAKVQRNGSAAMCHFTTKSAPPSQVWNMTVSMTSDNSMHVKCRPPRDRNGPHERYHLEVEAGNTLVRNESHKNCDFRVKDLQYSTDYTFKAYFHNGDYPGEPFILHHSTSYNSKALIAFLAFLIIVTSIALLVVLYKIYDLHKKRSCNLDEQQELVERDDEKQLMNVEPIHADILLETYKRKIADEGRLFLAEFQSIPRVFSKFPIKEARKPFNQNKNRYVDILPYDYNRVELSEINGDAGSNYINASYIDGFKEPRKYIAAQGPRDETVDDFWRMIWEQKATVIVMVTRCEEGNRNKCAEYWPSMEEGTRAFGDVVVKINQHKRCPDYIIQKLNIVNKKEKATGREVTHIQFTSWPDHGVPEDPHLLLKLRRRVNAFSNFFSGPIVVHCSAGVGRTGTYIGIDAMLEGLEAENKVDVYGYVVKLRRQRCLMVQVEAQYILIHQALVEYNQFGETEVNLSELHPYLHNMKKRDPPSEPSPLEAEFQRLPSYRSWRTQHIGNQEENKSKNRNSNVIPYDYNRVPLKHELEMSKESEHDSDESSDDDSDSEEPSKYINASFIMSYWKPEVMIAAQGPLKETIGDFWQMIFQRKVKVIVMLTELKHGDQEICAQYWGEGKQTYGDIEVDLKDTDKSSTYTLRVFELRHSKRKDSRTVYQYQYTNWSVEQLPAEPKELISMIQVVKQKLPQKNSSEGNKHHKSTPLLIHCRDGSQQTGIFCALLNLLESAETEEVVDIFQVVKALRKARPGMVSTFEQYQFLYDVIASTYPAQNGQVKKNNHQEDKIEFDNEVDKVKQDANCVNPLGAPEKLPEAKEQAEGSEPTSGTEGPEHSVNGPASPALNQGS
As to the kind of experiment: Inhibition of CD45 (unknown origin).

Assay [4] in a line: Inhibition of YopH (unknown origin).
The target in assay [5] is T4, Tyrosine-protein phosphatase non-receptor type 1 (Homo sapiens) (UniProt P18031).
T4 sequence (whole entry): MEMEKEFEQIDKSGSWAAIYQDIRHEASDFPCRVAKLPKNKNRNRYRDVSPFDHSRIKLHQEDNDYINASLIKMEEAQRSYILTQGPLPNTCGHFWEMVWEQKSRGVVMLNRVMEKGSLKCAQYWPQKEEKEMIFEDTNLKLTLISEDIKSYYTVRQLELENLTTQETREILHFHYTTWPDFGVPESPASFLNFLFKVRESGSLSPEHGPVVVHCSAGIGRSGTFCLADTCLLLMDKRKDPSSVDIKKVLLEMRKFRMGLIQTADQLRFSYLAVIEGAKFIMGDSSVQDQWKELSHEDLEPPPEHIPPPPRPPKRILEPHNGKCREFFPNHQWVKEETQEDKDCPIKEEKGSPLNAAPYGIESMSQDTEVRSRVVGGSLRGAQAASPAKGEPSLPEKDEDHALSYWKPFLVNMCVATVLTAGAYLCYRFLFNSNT
Kind of assay: Inhibition of PTP1B (unknown origin).

The target in assay [6] is T1, Tyrosine-protein phosphatase non-receptor type 22 (Homo sapiens). Kind of assay: Protection against 40 uM zinc-acetate-induced inhibition of LYP (unknown origin) at 80 uM incubated for 30 mins at 25 degC before addition of DiFMUP substrate.
Assay [7] has the same target. As to the kind of experiment: Inhibition of LYP (unknown origin) at 20 to 100 uM incubated for 30 mins at 25 degC before addition of DiFMUP substrate.

Regarding `Oc1ccc2ccccc2c1O`, the inhibition entry in assay [1] was “tde”. This compound yielded an IC50 in assay [2] of 2520 nM. The inhibition result in assay [3], in assay [4] and in assay [5] was “Active” each time.
For the compound `O=C(O)c1cccc(C(=O)O)n1`, the outcome in assay [6] was Active. For the same compound, the inhibition entry in assay [7] was “inactive”.
In the same order, the values of `c1ccc(CNCc2ccccn2)nc1` are “Active” and “inactive”.
Compound `O=C1C=Cc2ccccc2C1=O` [1,2-NAPHTHOQUINONE] showed a half-maximal inhibitory concentration (IC50) in assay [2] of 1100 nM.
For the compound `O=C1C=C(O)C(=O)c2ccccc21` [LAWSONE], in assay [2], the midpoint of inhibition, the IC50, lay at 5600 nM.
For the compound `Oc1ccc(Cl)c2cccnc12`, the result in assay [6] was Active. The inhibition entry in assay [7] is “inactive”.
